Test [1] deals with Phosphodiesterase 4 (Homo sapiens, UniProt P27815+Q08499+Q07343+Q08493). Briefly: Inhibition in vitro of Phosphodiesterase 4 activity isolated from guinea pig lung. The test is classed as protein assay, Cavia porcellus. To be noted: target entry is the homologue from another species. The method in brief:
(§1)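 PDEs came from guinea pig cardiac ventricle (types I, III) and lung (types IV, V). Tissue was homogenized at pH 6.5 with protease inhibitors and spun at 25000G, and the supernatant was run on DEAE-Sephacrose with a 50–1000 mM sodium acetate gradient. Assay: 40 mM Tris-HCl pH 8.0, 5 mM MgCl2, 4 mM 2-mercaptoethanol, 1.0 μM [3H]cAMP or [3H]cGMP, 20 min at 30 °C, substrate hydrolysis ≤20%. Triplicates at 3–4 inhibitor levels; IC50 read graphically.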

In test [2] the test system is Cavia porcellus. Briefly: Reduced histamine-induced bronchoconstriction in anesthetized guinea pig at 3 mg/kg intravenous dose. Format: functional. The method in brief: (§2)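 Anesthetized guinea pigs immobilized with gallamine triethiodide (5 mg/kg iv) and artificially ventilated. Histamine dihydrochloride (2 μg/kg) given iv via the lateral saphenous vein at 10 min intervals. Compound suspended in saline with Tween 80, given iv 1 min before histamine. Pulmonary inflation pressure recorded as the bronchospasm index; result expressed as percent inhibition of histamine-induced bronchoconstriction.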

For test [3], the target named is Phosphodiesterase 1 (Cavia porcellus). Briefly: Inhibition in vitro of Phosphodiesterase 1 isolated from guinea pig cardiac ventricle.
In test [4] the target is T1, Phosphodiesterase 3 (Homo sapiens, UniProt Q14432+Q13370). Briefly: Inhibition in vitro of Phosphodiesterase 3 isolated from guinea pig cardiac ventricle. The test is classed as protein assay, Cavia porcellus. To be noted: target entry is the homologue from another species. The method, boiled down: as §1
Test [5] relates to Cavia porcellus. Briefly: Change in heart rate in guinea pigs after 3 mg/kg intravenous dose. The test is classed as functional. The method, boiled down: (§3)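 Anesthetized guinea pigs in the histamine bronchospasm setup, with spontaneous breathing abolished by gallamine triethiodide (5 mg/kg iv). Heart rate was taken by cardiography triggered on the ECG R wave (standard limb lead II). Test agent was suspended in saline with Tween 80 and given iv 1 min before histamine. The value is the post-dose rate minus the basal rate (basal 230–330 beats/min).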

Test [6] has as its system Cavia porcellus. Briefly: Reduced histamine-induced bronchoconstriction in anesthetized guinea pig at 0.3 mg/kg intravenous dose. Format: functional.
Test [7] concerns Cavia porcellus. Briefly: Change in heart rate in guinea pigs after 0.3 mg/kg intravenous dose. The test is classed as functional. The method, boiled down:
as §3

Test [8] concerns Cavia porcellus. Briefly: Change in heart rate in guinea pigs after 1 mg/kg intravenous dose. Format: functional. The method in brief: as §3
Test [9] deals with Cavia porcellus. Briefly: Reduced histamine-induced bronchoconstriction in anesthetized guinea pig at 1 mg/kg intravenous dose. The test is classed as functional. The method, boiled down: as §2
Test [10] concerns Cavia porcellus. Briefly: Inhibition of histamine-induced bronchoconstriction in anesthetized guinea pig at 3 mg/kg intravenous dose.
Test [11] deals with Cavia porcellus. Briefly: Inhibition of antigen-induced bronchoconstriction in anesthetized guinea pig at 3 mg/kg intravenous dose. The test is classed as functional.
Test [12] relates to Cavia porcellus. Briefly: Change in heart rate in guinea pigs after 0.1 mg/kg intravenous dose. The test is classed as functional. The method in brief: as §3
For test [13], the system named is Cavia porcellus. Briefly: Reduced histamine-induced bronchoconstriction in anesthetized guinea pig at 0.1 mg/kg intravenous dose. The test is classed as functional.
The subject of test [14] is Cavia porcellus. Briefly: Reduced histamine-induced bronchoconstriction in anesthetized guinea pig at 0.03 mg/kg intravenous dose. The test is classed as functional.
Test [15] concerns Cavia porcellus. Briefly: Inhibition of histamine-induced bronchoconstriction in anesthetized guinea pig at 0.03 mg/kg intravenous dose.
Test [16] deals with Cavia porcellus. Briefly: Change in heart rate in guinea pigs after 0.03 mg/kg intravenous dose. Format: functional. The method in brief:
as §3

Test [17] deals with Cavia porcellus. Briefly: (§4) Inhibition of antigen-induced bronchoconstriction in anesthetized guinea pig at 0.1 mg/kg intravenous dose. Format: functional.
The subject of test [18] is Cavia porcellus. Briefly: Change in guinea pig heart rate after intravenous administration of 0.1 mg/kg. Format: functional. The method in brief:
as §3

The test system of test [19] is Cavia porcellus. The description is as §4. Format: functional. The source holds these as a separate data set.
The nature of test [20]: Inhibition of Phosphodiesterase 4 from guinea pig lung. The arrangement: species or system Cavia porcellus. The method, boiled down: as §1
Test [21] concerns Cavia porcellus. Briefly: Inhibition of histamine-induced bronchoconstriction in anesthetized guinea pig at 0.1 mg/kg intravenous dose.
Test [22] in a line: Inhibition of Phosphodiesterase 5 from guinea pig lung. More on the design: species or system Cavia porcellus. The method in brief: as §1
Test [23] has as its target Phosphodiesterase 1 (Homo sapiens, UniProt P54750+Q01064+Q14123). Briefly: Inhibition of Phosphodiesterase 1 from guinea pig cardiac ventricle. The test is classed as protein assay, Cavia porcellus. To be noted: target entry is the homologue from another species. The method in brief:
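PDE I pooled from DEAE-Sepharose fractions of guinea pig cardiac ventricle homogenate (pH 6.5 buffer with protease inhibitors, sodium acetate gradient). Assay buffer 40 mM Tris-HCl pH 8.0, 5 mM MgCl2, 4 mM 2-mercaptoethanol. Substrate [3H]cAMP or [3H]cGMP at 1.0 μM, hydrolysis kept ≤20%. Run 20 min at 30 °C, inhibitors in DMSO. Triplicates at 3–4 concentrations, IC50 read graphically from means.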

The target of test [24] is T1, Phosphodiesterase 3. Briefly: Inhibition of Phosphodiesterase 3 from guinea pig cardiac ventricle. To be noted: target entry is the homologue from another species. The test is classed as protein assay, Cavia porcellus. The method, boiled down: as §1

Values joined by “and” are separate entries in the source; they are usually repeats but may differ in a detail not shown here. Equal entries are not always repeated.

What is called IC50 is the concentration that inhibits the measured activity by half. For the compound `COc1cc2cc3c(c(-c4cc(OC)c(OC)c(OC)c4)c2cc1OC)C(=O)OC3`, the IC50 in test [1] was found to be 0.5 µM.

Consider `COc1cc2cc(CO)c(CO)c(-c3cc(OC)c(OC)c(OC)c3)c2cc1OC`, for which the Reduction in test [2] was determined as 89%. The IC50 in [3] came out at 60 µM; in [1], 0.3 µM; in test [4], 0.9 µM. In [5], this compound had a Delta beats/min of 79.

For the compound `COc1cc2cc(CO)c(CO)c(Cc3cc(OC)c(OC)c(OC)c3)c2cc1OC`, the values for the IC50 in test [3], in test [1] and in test [4] were 40 µM, 5 µM and 8 µM, respectively.

With `CCCCn1ccc(-c2c(CO)c(CO)cc3cc(OCC)c(OCC)cc23)cc1=O`, the results for the half-inhibitory concentration (IC50) in test [1] and in test [4] were 0.03 µM and 50 µM, respectively. For the same compound, the Reduction in test [6] came out at 47%. In [7], this compound returned a Heart rate of -5 beats min-1.

With `COc1cc2cc(CO)c(CO)c(C3=CC=NC(=O)C3)c2cc1OC`, the IC50 was over 100 µM in test [3], 0.2 µM in test [1] and 20 µM in test [4].

With `COc1cc2cc(CO)c(CO)c(-c3ccn(C)c(=O)c3)c2cc1OC`, the 50% inhibitory concentration (IC50) in test [1] turned out to be 0.6 µM; in test [4], 20 µM.

Turning to `CCOc1cc2cc(CO)c(CO)c(-c3ccn(CCOC)c(=O)c3)c2cc1OC`, the Reduction in [2] is listed as 98%; in test [6], 30%; in test [9] it was 76%. The results for the Heart rate in test [8], in test [7] and in [5] were 7 beats min-1, 4 beats min-1 and 6 beats min-1, respectively. The concentration for half-maximal inhibition (IC50) in test [1] is 0.45 µM; in test [4] it was 7 µM.

For orientation: ED50 means the midpoint of the dose-response relation. A lower ED50 goes with greater potency. Consider `CCOc1cc2cc(CO)c(CO)c(-c3cc(N)c(OC)c(OC)c3)c2cc1OCC.Cl`, for which, in test [8], the Heart rate turned out to be 1 beats min-1. The values for the half-inhibitory concentration (IC50) in test [3], in test [1] and in test [4] were 50 µM, 0.05 µM and 20 µM, respectively. The ED50 in [10] is 0.39 mg/kg; in test [11] it was over 10 mg/kg. For the same compound, the Reduction in test [6] (0.3 mg/kg) was 45% and 90%; in [9], 69%.

In the case of `COc1cc2cc(CO)c(CO)c(-c3cc(OC)c(OC)c(C(=O)N(C)C)c3)c2cc1OC`, the Heart rate in [12] is 28 beats min-1; in [7], 50 beats min-1; in test [16] it was 1 beats min-1. In addition, the Reduction in [13] was found to be 83%; in test [14], 59%; in test [6], 69%. Moreover, the IC50 was over 100 µM in test [3], 0.005 µM in test [1] and 0.06 µM in test [4]. In test [15], this compound gave a 50% effective dose (ED50) of 0.03 mg/kg.

With `COCCn1ccc(-c2c(CO)c(CO)cc3cc(OC)c(OC)cc23)cc1=O`, the results for the Heart rate in test [12] and in [7] were 1 beats min-1 and 3 beats min-1, respectively. For the same compound, the Reduction is given as 70% in test [2] and 34% in test [13]. The IC50 in test [1] is 0.5 µM; in test [4], 14 µM. In [17], this compound yielded an ED50 of 0.16 mg/kg.

On to `COc1cc2cc(CO)c(CO)cc2cc1OC`, for which the values for the IC50 in test [3], in test [1] and in test [4] were over 100 µM, 20 µM and over 100 µM, respectively.

In the case of `COc1cc2cc(CO)c(CO)c(-c3cc(OC)c(OC)c(S(C)(=O)=O)c3)c2cc1OC`, the figures for the Heart rate in [12], in [7] and in test [16] were 1 beats min-1, -7 beats min-1 and 3 beats min-1, respectively. The Reduction was 57% in test [13], 34% in [14] and 71% in [6]. The IC50 in test [3] came out at 100 µM; in [1] it was 0.05 µM; in test [4], 0.09 µM. Further, in test [15], the median effective dose (ED50) stood at 0.093 mg/kg.

`CCOc1cc2cc(CO)c(CO)c(-c3ccn(CCOC)c(=O)c3)c2cc1OCC`: the figures for the Reduction in test [13] and in test [6] were 60% and 92%, respectively. The IC50 in [1] is 0.057 µM; in [4], 57 µM. The Heart rate in test [18], in test [7] and in test [5] was 5 beats min-1 each time. Also, the median effective dose (ED50) in test [19] is 2.3 mg/kg; in [17], 0.08 mg/kg.

For `COc1cc(-c2c(CO)c(CO)cc3cc4c(cc23)OCO4)cc(OC)c1OC`, the figures for the half-maximal inhibitory concentration (IC50) in test [3], in [1] and in test [4] were over 100 µM, over 30 µM and over 100 µM, respectively.

As to `COc1ccc(-c2c(CO)c(CO)cc3cc(OC)c(OC)cc23)cc1OC`, the results for the concentration for half-maximal inhibition (IC50) in [1] and in [4] were 0.2 µM and 1 µM, respectively.

On to `COc1cc2cc(CO)c(CO)c(-c3cc(NC(C)=O)c(OC)c(OC)c3)c2cc1OC`, for which the IC50 in [3] is 100 µM; in [1] it was 0.07 µM; in test [4], 2 µM.

Consider `COc1ccc2c(-c3cc(OC)c(OC)c(OC)c3)c(CO)c(CO)cc2c1`, for which the concentration for half-maximal inhibition (IC50) was 30 µM in test [3], 40 µM in test [1] and 20 µM in test [4].

With `COc1ccc(C2CNC(=O)C2)cc1OC1CCCC1` (centres undefined) [ROLIPRAM], the Heart rate worked out at 9 beats min-1 in test [12] and 3 beats min-1 in test [8]. The figures for the Reduction in test [13] and in [9] were 79% and 72%, respectively. The IC50 in test [20] was 1.9 µM; in test [22], over 100 µM; in [23], over 100 µM; in test [24] it was over 100 µM. Besides, the ED50 in test [21] worked out at 0.01 mg/kg; in test [17], 19 mg/kg.
